Activity calls are given as the source filed them. The rule behind the calls is not given here.
What was measured:
Sarcoma-180 [1] = assay: Antitumor activity against mouse Sarcoma 180 cells allografted in Swiss mouse at 150 mg/kg, ip three doses were given at 24 hrs interval starting 24 hrs after allograft injection relative to control; format: functional; conditions: route intraperitoneal
How it was run: (§1)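 Swiss mice received 10^6 ascitic sarcoma 180 cells ip, then three ip doses 24 h apart starting at 24 h. Controls got isotonic salt solution on the same schedule. T/C% is mean survival time of treated over controls (6 mice per group).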

[2] = Acute toxicity in single ip dosed Swiss mouse assessed as death up to 5 days; format: organism-based; conditions: in vivo
How it was run: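 Male Swiss mice given one ip dose. LD50 taken as the single dose killing 50% of animals within 5 days.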

Sarcoma-180 [3] = assay: Antitumor activity against mouse Sarcoma 180 cells allografted in Swiss mouse assessed as survival at 150 mg/kg, ip three doses were given at 24 hrs interval starting 24 hrs after allograft injection measured after 5 days; format: functional, organism-based; design: dose 150 mg/kg
How it was run: (§2)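 Swiss mice were injected ip with 10^6 ascitic sarcoma 180 cells. Three daily ip doses followed, the first 24 h after cell injection. The read-out was the number of mice surviving at 5 days, out of 6 treated.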

[4] = Redox potential of the compound in alcohol-water solution; conditions: buffer
Sarcoma-180 [5] = assay: Antitumor activity against mouse Sarcoma 180 cells allografted in Swiss mouse assessed as weight gain at 150 mg/kg, ip three doses were given at 24 hrs interval starting 24 hrs after allograft injection measured after 3 days relative to control; format: functional; conditions: route intraperitoneal
How it was run: (§3)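 Ascitic sarcoma 180 model in Swiss mice: 10^6 cells ip, then three ip doses at 24-h intervals beginning 24 h later. Mice were weighed 1 day after cell injection and again 3 days later (24 h after the third dose). Percent weight gain of treated mice was compared with saline-treated controls on the same schedule.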

Sarcoma-180 [6] = assay: Antitumor activity against mouse Sarcoma 180 cells allografted in Swiss mouse assessed as survival time at 150 mg/kg, ip three doses were given at 24 hrs interval starting 24 hrs after allograft injection relative to control; format: functional; conditions: route intraperitoneal
How it was run: (§4)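 Swiss mice inoculated ip with 10^6 ascitic sarcoma 180 cells. Compound given ip daily ×3 at 24-h intervals, starting 24 h after inoculation. Controls received isotonic saline on the same schedule; 6 mice per group. Mice alive at 60 days counted as 60 days in mean survival (±SD).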

Sarcoma-180 [7] = assay: Antitumor activity against mouse Sarcoma 180 cells allografted in Swiss mouse assessed as cure at 150 mg/kg, ip three doses were given at 24 hrs interval starting 24 hrs after allograft injection measured after 60 days; format: functional, organism-based; design: dose 150 mg/kg
How it was run: (§5)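 Swiss mice given 10^6 ascitic sarcoma 180 cells ip. Starting 24 h later, three ip doses were given 24 h apart. Controls got isotonic salt solution on the same schedule. A cure was a mouse alive with no evidence of cancer cells 60 days after cell injection, reported per 6 mice.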

Sarcoma-180 [8] = assay: Antitumor activity against mouse Sarcoma 180 cells allografted in Swiss mouse assessed as survival time at 10 mg/kg, ip three doses were given at 24 hrs interval starting 24 hrs after allograft injection relative to control; format: functional; conditions: route intraperitoneal; how it was run: as §4
[9] = Half life of the compound in water at pH 7 at 25 degC by spectrophotometry; format: physicochemical
How it was run: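 Compound dissolved in absolute ethanol, then diluted into 0.01 M Tris buffer brought to pH 7 with HCl, 25 °C. Absorbance at λmax followed over hours or days; log absorbance vs time fitted by least squares, rate constant and half-time taken from the slope.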

Sarcoma-180 [10] = assay: Antitumor activity against mouse Sarcoma 180 cells allografted in Swiss mouse assessed as weight gain at 10 mg/kg, ip three doses were given at 24 hrs interval starting 24 hrs after allograft injection measured after 3 days relative to control; format: functional; conditions: route intraperitoneal; how it was run: as §3
Sarcoma-180 [11] = assay: Antitumor activity against mouse Sarcoma 180 cells allografted in Swiss mouse assessed as cure at 10 mg/kg, ip three doses were given at 24 hrs interval starting 24 hrs after allograft injection measured after 60 days; format: functional, organism-based; design: dose 10 mg/kg; how it was run: as §5
Sarcoma-180 [12] = assay: Antitumor activity against mouse Sarcoma 180 cells allografted in Swiss mouse at 10 mg/kg, ip three doses were given at 24 hrs interval starting 24 hrs after allograft injection relative to control; format: functional; conditions: route intraperitoneal; how it was run: as §1
Sarcoma-180 [13] = assay: Antitumor activity against mouse Sarcoma 180 cells allografted in Swiss mouse assessed as survival at 10 mg/kg, ip three doses were given at 24 hrs interval starting 24 hrs after allograft injection measured after 5 days; format: functional, organism-based; design: dose 10 mg/kg; how it was run: as §2
Sarcoma-180 [14] = assay: Antitumor activity against mouse Sarcoma 180 cells allografted in Swiss mouse at 3 mg/kg, ip three doses were given at 24 hrs interval starting 24 hrs after allograft injection relative to control; format: functional; conditions: route intraperitoneal; how it was run: as §1
Sarcoma-180 [15] = assay: Antitumor activity against mouse Sarcoma 180 cells allografted in Swiss mouse assessed as survival time at 3 mg/kg, ip three doses were given at 24 hrs interval starting 24 hrs after allograft injection relative to control; format: functional; conditions: route intraperitoneal; how it was run: as §4
Sarcoma-180 [16] = assay: Antitumor activity against mouse Sarcoma 180 cells allografted in Swiss mouse assessed as survival at 3 mg/kg, ip three doses were given at 24 hrs interval starting 24 hrs after allograft injection measured after 5 days; format: functional, organism-based; design: dose 3 mg/kg; how it was run: as §2
Sarcoma-180 [17] = assay: Antitumor activity against mouse Sarcoma 180 cells allografted in Swiss mouse assessed as weight gain at 3 mg/kg, ip three doses were given at 24 hrs interval starting 24 hrs after allograft injection measured after 3 days relative to control; format: functional; conditions: route intraperitoneal; how it was run: as §3
Sarcoma-180 [18] = assay: Antitumor activity against mouse Sarcoma 180 cells allografted in Swiss mouse assessed as cure at 15 mg/kg, ip three doses were given at 24 hrs interval starting 24 hrs after allograft injection measured after 60 days; format: functional, organism-based; design: dose 15 mg/kg; how it was run: as §5
Sarcoma-180 [19] = assay: Antitumor activity against mouse Sarcoma 180 cells allografted in Swiss mouse assessed as survival time at 15 mg/kg, ip three doses were given at 24 hrs interval starting 24 hrs after allograft injection relative to control; format: functional; conditions: route intraperitoneal; how it was run: as §4
Sarcoma-180 [20] = assay: Antitumor activity against mouse Sarcoma 180 cells allografted in Swiss mouse assessed as survival at 15 mg/kg, ip three doses were given at 24 hrs interval starting 24 hrs after allograft injection measured after 5 days; format: functional, organism-based; design: dose 15 mg/kg; how it was run: as §2
Sarcoma-180 [21] = assay: Antitumor activity against mouse Sarcoma 180 cells allografted in Swiss mouse at 15 mg/kg, ip three doses were given at 24 hrs interval starting 24 hrs after allograft injection relative to control; format: functional; conditions: route intraperitoneal; how it was run: as §1
Sarcoma-180 [22] = assay: Antitumor activity against mouse Sarcoma 180 cells allografted in Swiss mouse assessed as weight gain at 15 mg/kg, ip three doses were given at 24 hrs interval starting 24 hrs after allograft injection measured after 3 days relative to control; format: functional; conditions: route intraperitoneal; how it was run: as §3
Sarcoma-180 [23] = assay: Antitumor activity against mouse Sarcoma 180 cells allografted in Swiss mouse assessed as survival time at 30 mg/kg, ip three doses were given at 24 hrs interval starting 24 hrs after allograft injection relative to control; format: functional; conditions: route intraperitoneal; how it was run: as §4
Sarcoma-180 [24] = assay: Antitumor activity against mouse Sarcoma 180 cells allografted in Swiss mouse assessed as weight gain at 30 mg/kg, ip three doses were given at 24 hrs interval starting 24 hrs after allograft injection measured after 3 days relative to control; format: functional; conditions: route intraperitoneal; how it was run: as §3
Sarcoma-180 [25] = assay: Antitumor activity against mouse Sarcoma 180 cells allografted in Swiss mouse assessed as survival at 30 mg/kg, ip three doses were given at 24 hrs interval starting 24 hrs after allograft injection measured after 5 days; format: functional, organism-based; design: dose 30 mg/kg; how it was run: as §2
Sarcoma-180 [26] = assay: Antitumor activity against mouse Sarcoma 180 cells allografted in Swiss mouse assessed as cure at 30 mg/kg, ip three doses were given at 24 hrs interval starting 24 hrs after allograft injection measured after 60 days; format: functional, organism-based; design: dose 30 mg/kg; how it was run: as §5
Sarcoma-180 [27] = assay: Antitumor activity against mouse Sarcoma 180 cells allografted in Swiss mouse at 30 mg/kg, ip three doses were given at 24 hrs interval starting 24 hrs after allograft injection relative to control; format: functional; conditions: route intraperitoneal; how it was run: as §1

| SMILES | LD50 at 120 h [2] | Redox potential [4] | Survival (Sarcoma-180 [8]) | half-life [9] | Activity (Sarcoma-180 [10]) | Activity (Sarcoma-180 [11]) | T/C (Sarcoma-180 [12]) | Activity (Sarcoma-180 [13]) | also measured |
| --- | --- | --- | --- | --- | --- | --- | --- | --- | --- |
| O=C1C=CC(=NO)C=C1 | 260 mg/kg | 0.544 V |  |  |  |  |  |  | T/C (Sarcoma-180 [1]): 135%; Activity (Sarcoma-180 [3]): Active; Activity (Sarcoma-180 [5]): -5.2%; Survival (Sarcoma-180 [6]): 17.8 days; Activity (Sarcoma-180 [7]): inactive |
| O=C1C(Cl)=CC(=NCl)C=C1Cl | 20 mg/kg | 0.659 V | 25.3 days | 1.67 days | -14.2% | inactive | 220% | Active |  |
| CC(=O)NC1=C/C(=N\c2ccc(N(C)C)cc2)C=CC1=O | 70 mg/kg | 0.58 V |  |  |  |  |  |  | T/C (Sarcoma-180 [14]): 194%; Survival (Sarcoma-180 [15]): 26.8 days; Activity (Sarcoma-180 [16]): Active; Activity (Sarcoma-180 [17]): 4.3% |
| O=C1C=CC(=NBr)C=C1 | 40 mg/kg | 0.518 V |  |  |  |  |  |  | Activity (Sarcoma-180 [18]): inactive; Survival (Sarcoma-180 [19]): 15.5 days; Activity (Sarcoma-180 [20]): Active; T/C (Sarcoma-180 [21]): 145%; Activity (Sarcoma-180 [22]): -3.8% |
| COC1=C/C(=N\c2ccc(N(C)C)cc2)C=CC1=O | 25 mg/kg | 0.561 V | 19.3 days |  | 1.9% | inactive | 181% | Active |  |
| CN(C)c1ccc(N=C2C=CC(=O)C=C2)cc1 | 80 mg/kg | 0.628 V |  | 29.2 days |  |  |  |  | Survival (Sarcoma-180 [23]): 19.2 days; Activity (Sarcoma-180 [24]): -0.9%; Activity (Sarcoma-180 [25]): Active; Activity (Sarcoma-180 [26]): inactive; T/C (Sarcoma-180 [27]): 132% |

From ChEMBL document CHEMBL3271988, “Nitrogen analogues of 1,4-benzoquinones. Activities against the ascitic sarcoma 180 of mice” (J Med Chem, 1978)
